In ChEMBL document CHEMBL1153722, “Design, synthesis, and characterization of peptide-based rab geranylgeranyl transferase inhibitors” (J Med Chem, 2009):
Peptide text beside a SMILES is read from it. * marks the point of attachment. Hydrocinnamoyl = O=C(CCc1ccccc1)*; Undecanoyl = CCCCCCCCCCC(=O)*; Cbz = O=C(OCc1ccccc1)*; NHBn = c1ccc(CN*)cc1; NHPh = c1ccc(N*)cc1; NHOH = ON*

Species on record: Rattus norvegicus
Test: Inhibition of rat recombinant Rab geranylgeranyltransferase at 100 uM in presence of canine Rab7 and rat REP1 NBD-FPP based continuous fluorimetric assay
Procedure, shortened: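 Continuous fluorometric assay in 96/384-well format: 3 μM Rab7, 3 μM REP1, 9 μM NBD-FPP and 400 nM RabGGTase, with or without inhibitor. […] IC50 was calculated from three independent measurements.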

| SMILES | inhibition [%] |
| --- | --- |
| CC(C)[C@H](NC(=O)c1coc(-c2ccccc2)n1)C(=O)NCC(=O)N[C@@H](Cc1c[nH]cn1)C(=O)Nc1ccc(F)cc1F | 55 |
| NC(=O)CC[C@H](NC(=O)[C@H](Cc1ccccc1)NC(=O)[C@H](CO)NC(=O)CCc1ccccc1)C(=O)O (Hydrocinnamoyl-Ser-Phe-Gln-OH) | 102 |
| CC(C)C[C@H](NC(=O)[C@H](COC(C)(C)C)NC(=O)[C@H](Cc1ccccc1)NC(=O)c1ccc(-c2ccccc2)cc1)C(N)=O | 48 |
| O=C(CNC(=O)c1csc(C2CCNCC2)n1)N[C@@H](Cc1ccccc1)C(=O)N[C@@H](Cc1c[nH]cn1)C(=O)O | 124 |
| COC(=O)[C@H](CO)NC(=O)CNC(=O)[C@H](Cc1ccccc1)NC(=O)C1COC(c2ccccc2)=N1 (stereo partly specified) | 136 |
| O=C(CNC(=O)[C@H](Cc1c[nH]cn1)NC(=O)OCc1ccccc1)N[C@@H](Cc1ccc(O)cc1)C(=O)NCCCn1ccnc1 | 85 |
| O=C(CCc1ccc(F)cc1)N[C@@H](Cc1ccc(O)cc1)C(=O)NCC(=O)N[C@@H](Cc1ccc(O)cc1)C(=O)NCc1ccccc1 | 127 |
| C[C@@H](O)[C@H](NC(=O)/C=C/c1ccccc1)C(=O)N[C@@H](Cc1ccccc1)C(=O)N[C@@H](CCC(N)=O)C(=O)OCCCl | 81 |
| COc1ccc(C[C@@H](C(=O)N(C)[C@@H](Cc2ccccc2)C(=O)O)N(C)C(=O)[C@@H](Cc2ccc(O)cc2)NC(=O)OCc2ccccc2)cc1 | 25 |
| O=C(CCc1ccccc1)N[C@@H](CO)C(=O)N[C@@H](Cc1ccccc1)C(=O)N[C@@H](CO)C(=O)NCc1ccccc1 (Hydrocinnamoyl-Ser-Phe-Ser-NHBn) | 95 |
| COC(=O)[C@H](CCC(N)=O)NC(=O)[C@H](Cc1ccccc1)NC(=O)[C@H](CO)NC(=O)CCc1ccccc1 (Hydrocinnamoyl-Ser-Phe-Gln-OMe) | 76 |
| CC[C@H](C)[C@H](NC(=O)/C=C/c1ccc(F)cc1)C(=O)N[C@@H](C)C(=O)N[C@@H](CCC(N)=O)C(=O)OC | 83 |
| CON(C)C(=O)[C@H](CC(C)C)NC(=O)[C@H](CO)NC(=O)[C@H](Cc1ccccc1)NC(=O)/C=C/c1ccc(F)cc1 | 71 |
| O=C(N[C@@H](CO)C(=O)N[C@@H](Cc1ccccc1)C(=O)N[C@@H](CO)C(=O)O)C(Br)C(Br)c1ccc(F)cc1 (stereo partly specified) | 92 |
| O=C(CNC(=O)[C@@H]1CCCN1C(=O)/C=C/c1ccccc1)N[C@@H](Cc1ccccc1)C(=O)NC1CCCCC1 | 61 |
| COC(=O)[C@H](CO)NC(=O)[C@H](Cc1ccccc1)NC(=O)[C@H](CO)NC(=O)C(Br)C(Br)c1ccc(F)cc1 (stereo partly specified) | 80 |
| O=C(CNC(=O)c1coc(-c2ccccc2)n1)N[C@@H](Cc1c[nH]cn1)C(=O)N[C@@H](Cc1c[nH]cn1)C(=O)O | 96 |
| O=C(N[C@H](Cc1ccc(O)cc1)C(=O)N[C@@H](Cc1ccc(O)cc1)C(=O)N[C@@H](Cc1ccc(O)cc1)C(=O)O)OCc1ccccc1 | 42 |

| SMILES | inhibition [%] |
| --- | --- |
| CC(C)C[C@H](NC(=O)[C@H](CO)NC(=O)[C@H](Cc1ccccc1)NC(=O)CCc1ccccc1)C(N)=O | 100 |
| COC(=O)[C@H](CCC(N)=O)NC(=O)[C@H](NC(=O)[C@H]1CCCN1C(=O)c1ccc([N+](=O)[O-])c(NC(C)=O)c1)C(C)C | 98 |
| CC(C)C[C@H](NC(=O)[C@H](COC(C)(C)C)NC(=O)[C@H](Cc1ccccc1)NC(=O)/C=C/c1ccc(F)cc1)C(=O)O | 103 |
| CC(=O)Nc1cc(C(=O)N2CCC[C@H]2C(=O)N[C@@H](C(=O)N[C@@H](CCC(=O)O)C(N)=O)C(C)C)ccc1[N+](=O)[O-] | 111 |
| NC(=O)CC[C@H](NC(=O)[C@H](Cc1ccccc1)NC(=O)CNC(=O)CCc1ccccc1)C(N)=O (Hydrocinnamoyl-Gly-Phe-Gln-NH2) | 103 |
| O=C(CNC(=O)[C@@H]1CCCN1C(=O)c1coc(-c2ccccc2)n1)N[C@@H](Cc1c[nH]cn1)C(=O)Nc1ccc(F)cc1F | 87 |
| O=C(/C=C/c1ccc(F)cc1)N[C@@H](CO)C(=O)N[C@@H](Cc1ccccc1)C(=O)N[C@@H](CO)C(=O)NC1CCCCC1 | 86 |
| COc1ccc(C[C@@H](C(=O)N(C)[C@@H](Cc2ccccc2)C(=O)O)N(C)C(=O)[C@@H](Cc2ccc(O)cc2)NC(=O)CCc2ccccc2)cc1 | 46 |
| O=C(CNC(=O)C1CCCN1C(=O)/C=C/c1ccccc1)NC(Cc1ccccc1)C(=O)NCc1ccc(F)cc1F (stereo unspecified) | 54 |
| CCC(C)OC(=O)[C@H](CCC(N)=O)NC(=O)[C@H](Cc1ccccc1)NC(=O)[C@@H](C)NC(=O)CCc1ccccc1 (stereo partly specified) | 83 |
| CC(C)C[C@H](NC(=O)[C@@H]1CCCN1C(=O)/C=C/c1ccccc1)C(=O)N[C@@H](Cc1ccccc1)C(=O)NCc1ccc(F)cc1F | 26 |
| O=C(N[C@@H](Cc1ccc(O)cc1)C(=O)N[C@@H](Cc1ccc(O)cc1)C(=O)N[C@@H](Cc1ccc(O)cc1)C(=O)Nc1ccc(F)cc1F)c1ccc(F)cc1F | 97 |
| CC[C@H](C)[C@H](NC(=O)/C=C/c1ccc(F)cc1)C(=O)N[C@@H](C)C(=O)N[C@@H](CCC(N)=O)C(=O)Nc1ccc(F)c(Cl)c1 | 46 |
| C=CCOC(=O)[C@H](Cc1cn(C(c2ccccc2)(c2ccccc2)c2ccccc2)cn1)NC(=O)[C@H](Cc1ccccc1)NC(=O)CNC(=O)c1coc(-c2ccccc2)n1 | 55 |
| O=C(CNC(=O)[C@@H]1CCCN1C(=O)c1coc(-c2ccccc2)n1)N[C@@H](Cc1ccccc1)C(=O)Nc1ccc(F)cc1F | 89 |
| O=C(CCc1ccccc1)N[C@@H](CO)C(=O)NCC(=O)N[C@@H](CO)C(=O)Nc1ccccc1 (Hydrocinnamoyl-Ser-Gly-Ser-NHPh) | 93 |
| C[C@@H](O)[C@H](NC(=O)/C=C/c1ccccc1)C(=O)N[C@@H](Cc1ccccc1)C(=O)N[C@@H](CCC(N)=O)C(=O)Nc1nccs1 | 86 |
| O=C(CNC(=O)[C@H](Cc1ccccc1)NC(=O)c1coc(-c2ccccc2)n1)N[C@@H](CO)C(=O)Nc1cncs1 | 116 |

Further lines, results first:

| inhibition [%] | SMILES |
| --- | --- |
| 70 | COC(=O)[C@H](Cc1ccc(O)cc1)NC(=O)CNC(=O)[C@H](Cc1c[nH]cn1)NC(=O)OCc1ccccc1 (Cbz-His-Gly-Tyr-OMe) |
| 65 | CCCCCCCCCCC(=O)N[C@@H](Cc1c[nH]cn1)C(=O)N[C@@H](Cc1cnc[nH]1)C(=O)N[C@@H](Cc1ccc(O)cc1)C(=O)NCC(O)CO (stereo partly specified) |
| 61 | CCCCCCCCCCC(=O)N[C@@H](Cc1ccc(O)cc1)C(=O)N[C@@H](Cc1c[nH]cn1)C(=O)N[C@@H](Cc1ccc(O)cc1)C(=O)OCCN |
| 61 | CCCCCCCCCCC(=O)N[C@@H](Cc1c[nH]cn1)C(=O)N[C@@H](Cc1c[nH]cn1)C(=O)N[C@@H](CO)C(=O)Nc1ccccn1 |
| 38 | CCCCCCCCCCCCCC(=O)OC[C@H](NC(=O)CNC(=O)[C@H](Cc1ccccc1)NC(=O)c1coc(-c2ccccc2)n1)C(=O)O |
| 100 | NCCCC[C@H](NC(=O)c1coc(-c2ccccc2)n1)C(=O)NCC(=O)N[C@@H](Cc1ccc(O)cc1)C(=O)O |
| 89 | CCCCCCCCCCC(=O)N[C@@H](Cc1c[nH]cn1)C(=O)N[C@@H](Cc1ccccc1)C(=O)N[C@@H](Cc1ccc(O)cc1)C(=O)NO (Undecanoyl-His-Phe-Tyr-{NHOH}) |
| 68 | CCCCCCCCCCC(=O)N[C@@H](Cc1c[nH]cn1)C(=O)N[C@@H](Cc1ccccc1)C(=O)N[C@@H](Cc1ccc(O)cc1)C(=O)OC (Undecanoyl-His-Phe-Tyr-OMe) |
| 85 | CCCCCCCCCCCCCCCC(=O)N[C@@H](Cc1ccc(O)cc1)C(=O)N[C@@H](Cc1ccc(O)cc1)C(=O)N[C@@H](Cc1ccc(O)cc1)C(=O)NCCCn1ccnc1 |
| 120 | C=CCCCCCCCCCOC(=O)[C@H](CCC(N)=O)NC(=O)[C@H](Cc1ccccc1)NC(=O)[C@H](CO)NC(=O)CCc1ccccc1 |
| 48 | O=C(CCc1ccc(-c2ccccc2)cc1)N[C@H](Cc1cnc[nH]1)C(=O)N[C@@H](Cc1ccc(O)cc1)C(=O)N[C@@H](Cc1ccccc1)C(=O)O |
| 70 | CCCCCCCCCCC(=O)N[C@@H](Cc1c[nH]cn1)C(=O)N[C@@H](Cc1ccccc1)C(=O)N[C@@H](Cc1ccc(O)cc1)C(=O)O (Undecanoyl-His-Phe-Tyr-OH) |
| 37 | CCCCCCCCCCCOc1ccc(C(=O)N[C@@H](Cc2c[nH]cn2)C(=O)N[C@@H](Cc2c[nH]cn2)C(=O)N[C@@H](Cc2c[nH]cn2)C(=O)NCC(O)CO)cc1 (stereo partly specified) |
| 99 | O=C(CNC(=O)[C@H](Cc1c[nH]cn1)NC(=O)c1coc(-c2ccccc2)n1)N[C@@H](Cc1ccc(O)cc1)C(=O)O |
| 96 | NCCCC[C@H](NC(=O)CCc1ccccc1)C(=O)N[C@@H](Cc1c[nH]cn1)C(=O)N[C@@H](CO)C(=O)Nc1ccc(F)cc1F |
| 98 | NCCCC[C@H](NC(=O)CCc1ccccc1)C(=O)N[C@@H](Cc1c[nH]cn1)C(=O)N[C@@H](CO)C(=O)NC1CCCCC1 |
| 100 | NCCOC(=O)[C@H](Cc1ccc(O)cc1)NC(=O)CCNC(=O)[C@H](Cc1c[nH]cn1)NC(=O)OCc1ccccc1 |
| 61 | NCCCCNC(=O)[C@H](Cc1ccc(O)cc1)NC(=O)[C@H](Cc1ccc(O)cc1)NC(=O)[C@H](Cc1ccc(O)cc1)NC(=O)c1ccc(F)cc1F |
| 88 | CCCCCCCCCCC(=O)N[C@@H](Cc1ccc(O)cc1)C(=O)N[C@@H](Cc1c[nH]cn1)C(=O)N[C@@H](Cc1ccc(O)cc1)C(=O)NO (Undecanoyl-Tyr-His-Tyr-{NHOH}) |
| 86 | O=C(CNC(=O)[C@H](Cc1ccc(O)cc1)NC(=O)c1coc(-c2ccccc2)n1)N[C@@H](Cc1c[nH]cn1)C(=O)O |
| 87 | CCCCCCCCCCC(=O)N[C@@H](Cc1ccc(O)cc1)C(=O)N[C@@H](Cc1c[nH]cn1)C(=O)N[C@@H](Cc1c[nH]cn1)C(=O)Nc1ccccc1N |
| 97 | CC(C)C[C@H](NC(=O)[C@H](CO)NC(=O)[C@H](Cc1ccccc1)NC(=O)CCc1ccccc1)C(=O)OCCCl |
| 47 | O=C(N[C@H](Cc1cnc[nH]1)C(=O)N[C@@H](Cc1ccc(O)cc1)C(=O)N[C@@H](Cc1ccccc1)C(=O)O)OCc1ccc(OCc2ccccc2)cc1 |
| 74 | O=C(CNC(=O)[C@H](Cc1c[nH]cn1)NC(=O)OCc1ccccc1)N[C@@H](Cc1ccc(O)cc1)C(=O)NCC(O)CO (stereo partly specified) |
| 29 | CCCCCCCCCC(=O)N[C@@H](Cc1c[nH]cn1)C(=O)N[C@@H](Cc1cnc[nH]1)C(=O)N[C@@H](Cc1ccc(O)cc1)C(=O)OCCN |
